What all share (type): functional, cell-based
The nature of assay [1]: Cytotoxicity against human HA22T cells after 24 hrs by SRB assay. In short, it runs like this:
(§1)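 Monolayer cultures kept in RPMI-1640 with 5% heat-inactivated FBS, 2 mM glutamine, penicillin 100 U/mL and streptomycin, at 37 °C in humidified 5% CO₂. Exponentially growing cells were obtained by plating 1.5×10^5 cells/mL and incubating 24 h before treatment. Vehicle controls received DMSO at 0.5%, the maximum used in each assay.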
A general note: The SRB assay estimates cell density from bound dye.

The next assay relates to NUGC. The assay is described as follows: Cytotoxicity against human NUGC cells after 24 hrs by SRB assay. Put shortly: as §1
The subject of the next assay is HepG2. Description: Cytotoxicity against human HepG2 cells after 24 hrs by SRB assay. The settings on record: HepG2, 24 h. Put shortly:
as §1

Assay [2] can be described thus: Cytotoxicity against human DLD1 cells after 24 hrs by SRB assay. As to conditions: DLD-1, 24 h. In short, it runs like this:
as §1

Assay [3] is described as follows: Cytotoxicity against human MCF cells after 24 hrs by SRB assay. In short, it runs like this: as §1
Assay [4] can be described thus: Cytotoxicity against human HONE1 cells after 24 hrs by SRB assay. As to conditions: HONE1, 24 h. Put shortly:
as §1

Assay [5] is described as follows: Cytotoxicity against human WI38 cells after 24 hrs by SRB assay. As to conditions: WI-38, 24 h. In short, it runs like this: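 Normal fibroblasts were grown as monolayer in RPMI-1640 with 5% heat-inactivated FBS, 2 mM glutamine, penicillin 100 U/mL and streptomycin, at 37 °C in humidified 5% CO₂. Untreated control cells were exposed to the maximum DMSO vehicle concentration (0.5%) used in each assay.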

Consider 18 compounds from ChEMBL document CHEMBL3352138, “Synthesis of novel 1,2,4-triazoles, triazolothiadiazines and triazolothiadiazoles as potential anticancer agents” (Eur J Med Chem, 2014).

With `c1ccc(-c2nn3c(-c4ccncc4)nnc3s2)cc1`, the IC50 – broadly, the concentration needed to halve the response being measured – in assay [1] worked out at 1260 nM; with NUGC, 1280 nM; with HepG2 it was 1360 nM; in assay [2], 3360 nM; in assay [3] it was 1540 nM; in assay [4] it was 2430 nM.
As for `Clc1ccccc1-c1nn2c(-c3ccncc3)nnc2s1`, the IC50 in assay [1] stood at 1260 nM; in the assay on NUGC, 3220 nM; in the assay with HepG2 it was 1330 nM; in assay [2] it was 2660 nM; in assay [3], 2180 nM; in assay [4], 1170 nM.
Regarding `Clc1ccc(-c2nn3c(-c4ccncc4)nnc3s2)c(Cl)c1`, the half-maximal inhibitory concentration (IC50) in assay [1] was found to be 3070 nM; in the assay with NUGC, 2160 nM; with HepG2, 2260 nM; in assay [2], 1190 nM; in assay [3] it was 3220 nM; in assay [4], 1170 nM.
Turning to `c1ccc(C2=Nn3c(nnc3-c3ccncc3)SC2)cc1`, the IC50 in assay [1] is 122 nM; in the assay on NUGC it was 59 nM; with HepG2, 469 nM; in assay [2] it was 2350 nM; in assay [3], 80 nM; in assay [4], 110 nM.
For `Clc1ccc(-c2nn3c(-c4ccncc4)nnc3s2)cc1`, the IC50 came to 120 nM in assay [1]; 25 nM in the assay with NUGC; 1230 nM in the assay on HepG2; 49 nM in assay [2]; 1620 nM in assay [3]; 488 nM in assay [4].
Turning to `CC(=O)Nn1c(S)nnc1-c1ccncc1`, the IC50 in assay [1] is 166 nM; with NUGC, 44 nM; in the assay with HepG2, 53 nM; in assay [2], 42 nM; in assay [3], 2100 nM; in assay [4] it was 1180 nM.
Consider `O=C(Nn1c(S)nnc1-c1ccncc1)c1ccc([N+](=O)[O-])cc1`, for which the concentration for half-maximal inhibition (IC50) in assay [1] was 1110 nM; in the assay with NUGC, 360 nM; in the assay on HepG2, 89 nM; in assay [2] it was 266 nM; in assay [3] it was 1090 nM; in assay [4], 2280 nM.
Consider `Brc1ccc(C2=Nn3c(nnc3-c3ccncc3)SC2)cc1`, for which the IC50 was 2060 nM in assay [1]; 2490 nM in the assay on NUGC; 2290 nM in the assay with HepG2; 2380 nM in assay [2]; 2270 nM in assay [3]; 1780 nM in assay [4].
`Cc1nn2c(-c3ccncc3)nnc2s1`: the IC50 in assay [1] turned out to be 1720 nM; in assay [5] it was 650 nM; in the assay with NUGC, 2190 nM; with HepG2 it was 2740 nM; in assay [2] it was 3280 nM; in assay [3], 219 nM. For the same compound, it took 1080 nM to reach half-maximal inhibition in assay [4] (IC50).
Consider `S=C(Nc1ccc(Cl)cc1)Nn1c(S)nnc1-c1ccncc1`, for which the half-maximal inhibitory concentration (IC50) in assay [1] worked out at 2010 nM; in assay [5] it was 2190 nM; in the assay with NUGC, 2120 nM; with HepG2, 2020 nM; in assay [2], 2250 nM; in assay [3], 3230 nM. Further, 1220 nM corresponded to half-maximal inhibition in assay [4] (IC50).
For the compound `COc1ccc(NC(=S)Nn2c(S)nnc2-c2ccncc2)cc1`, the IC50 in assay [1] turned out to be 2370 nM; in the assay on NUGC, 1820 nM; with HepG2, 1300 nM; in assay [2] it was 2290 nM; in assay [3], 1670 nM; in assay [4], 2270 nM.
`Cc1ccc(NC(=S)Nn2c(S)nnc2-c2ccncc2)cc1`: the IC50 in assay [1] stood at 2380 nM; in the assay with NUGC, 2770 nM; with HepG2, 1230 nM; in assay [2], 2150 nM; in assay [3] it was 2170 nM; in assay [4], 1290 nM.
With `S=C(Nc1ccc(Br)cc1)Nn1c(S)nnc1-c1ccncc1`, the IC50 was determined as 3200 nM in assay [1]; 1290 nM in assay [5]; 3290 nM in the assay on NUGC; 2780 nM with HepG2; 3270 nM in assay [2]; 1590 nM in assay [3]. This compound also showed an IC50 in assay [4] of 1680 nM.
Regarding `Clc1ccc(Nc2nn3c(-c4ccncc4)nnc3s2)cc1`, the concentration for half-maximal inhibition (IC50) is 3070 nM in assay [1]; 1290 nM in the assay on NUGC; 1980 nM in the assay on HepG2; 3260 nM in assay [2]; 1260 nM in assay [3]; 2260 nM in assay [4].
With `COc1ccc(Nc2nn3c(-c4ccncc4)nnc3s2)cc1`, the IC50 in assay [1] came out at 282 nM; with NUGC, 56 nM; in the assay on HepG2, 333 nM; in assay [2] it was 128 nM; in assay [3], 215 nM; in assay [4] it was 2220 nM.
In the case of `Cc1ccc(Nc2nn3c(-c4ccncc4)nnc3s2)cc1`, the IC50 is 277 nM in assay [1]; 480 nM in assay [5]; 540 nM in the assay on NUGC; 312 nM with HepG2; 1380 nM in assay [2]; 120 nM in assay [3]. Besides, in assay [4], the IC50 turned out to be 3280 nM.
On to `Brc1ccc(Nc2nn3c(-c4ccncc4)nnc3s2)cc1`, for which the IC50 came to 782 nM in assay [1]; 136 nM in the assay with NUGC; 128 nM in the assay with HepG2; 320 nM in assay [2]; 229 nM in assay [3]; 2220 nM in assay [4].
`N#CN=C(NCCCCCCOc1ccc(Cl)cc1)Nc1ccncc1` [CHS-828]: the half-inhibitory concentration (IC50) in assay [3] was 18 nM; in assay [4] it was 15 nM.
